Reference: ChEMBL document CHEMBL6071151, “Discovery of Inhibitors Targeting Protein-Protein Interaction between Bacterial RNA Polymerase and NusG as Novel Antimicrobials” (J Med Chem, 2024)
Activity calls are given as the source filed them. No cut-off for these calls is given here.

Columns and labels:
[1] = system: Streptococcus agalactiae; assay: Antimicrobial activity against Streptococcus agalactiae ATCC 12386 assessed as reduction in microbial growth measured after 20 hrs by CLSI based broth microdilution method; format: functional
[2] = system: Streptococcus pneumoniae; assay: Antimicrobial activity against Streptococcus pneumoniae ATCC 49619 assessed as reduction in microbial growth measured after 20 hrs by CLSI based broth microdilution method; format: functional
[3] = system: Streptococcus pneumoniae; assay: Antimicrobial activity against Streptococcus pneumoniae clinical isolate CUHK-X01 assessed as reduction in microbial growth measured after 20 hrs by CLSI based broth microdilution method; format: functional
[4] = system: Staphylococcus saprophyticus; assay: Antimicrobial activity against Staphylococcus saprophyticus ATCC 15305 assessed as reduction in microbial growth measured after 20 hrs by CLSI based broth microdilution method; format: functional
[5] = system: Bacillus subtilis; assay: Antibacterial activity against Bacillus Subtilis assessed as bacterial transcription by measuring delocalization of GFP-tagged RpsB from cell poles towards midcell at 1 time MIC incubated for 30 mins by epifluorescence microscopy based analysis; format: functional, organism-based
Procedure, shortened: (§1)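 B. subtilis reporter strains expressing GFP fusions, grown overnight on selective LB agar at 37 °C, then overnight in LB with selective antibiotic and xylose, 37 °C, 180 rpm. Cells mounted on 1.2% agarose, imaged by epifluorescence with 100×/1.45 oil objective, FITC (525/50) filter.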

[6] = system: Streptococcus pyogenes; assay: Antimicrobial activity against Streptococcus pyogenes ATCC 19615 assessed as reduction in microbial growth measured after 20 hrs by CLSI based broth microdilution method; format: functional
[7] = system: Klebsiella pneumoniae; assay: Antimicrobial activity against Klebsiella pneumoniae ATCC 700603 assessed as reduction in microbial growth measured after 20 hrs by CLSI based broth microdilution method; format: functional
Procedure, shortened: (§2)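 Broth microdilution per CLSI in cation-adjusted Mueller-Hinton broth. Two-fold serial dilutions from 256 to 0.25 μg/mL, inoculum about 5 × 10⁵ CFU/mL. Read after 20 h at 37 °C. MIC is the lowest concentration with no visible growth. Run in duplicate.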

[8] = system: Streptococcus pneumoniae; assay: Antimicrobial activity against Streptococcus pneumoniae clinical isolate CUHK-X03 assessed as reduction in microbial growth measured after 20 hrs by CLSI based broth microdilution method; format: functional
[9] = system: Staphylococcus aureus; assay: Antimicrobial activity against Staphylococcus aureus ATCC 25923 assessed as reduction in microbial growth measured after 20 hrs by CLSI based broth microdilution method; format: functional; procedure, shortened: as §2
[10] = system: Enterobacter cloacae; assay: Antimicrobial activity against Enterobacter cloacae ATCC 13047 assessed as reduction in microbial growth measured after 20 hrs by CLSI based broth microdilution method; format: functional; procedure, shortened: as §2
[11] = system: Enterococcus faecalis; assay: Antimicrobial activity against Enterococcus faecalis ATCC 19433 assessed as reduction in microbial growth measured after 20 hrs by CLSI based broth microdilution method; format: functional; procedure, shortened: as §2
[12] = system: Streptococcus pneumoniae; assay: Antimicrobial activity against Streptococcus pneumoniae clinical isolate CUHK-X02 assessed as reduction in microbial growth measured after 20 hrs by CLSI based broth microdilution method; format: functional
[13] = system: Pseudomonas aeruginosa; assay: Antimicrobial activity against Pseudomonas aeruginosa ATCC 27853 assessed as reduction in microbial growth measured after 20 hrs by CLSI based broth microdilution method; format: functional; procedure, shortened: as §2
[14] = system: Streptococcus pneumoniae; assay: Antimicrobial activity against Streptococcus pneumoniae NP112 (NR-19213) assessed as reduction in microbial growth measured after 20 hrs by CLSI based broth microdilution method; format: functional
[15] = system: Staphylococcus epidermidis; assay: Antimicrobial activity against Staphylococcus epidermidis ATCC 12228 assessed as reduction in microbial growth measured after 20 hrs by CLSI based broth microdilution method; format: functional
[16] = system: Streptococcus pneumoniae; assay: Antimicrobial activity against Streptococcus pneumoniae TCH8431 (HM-145) assessed as reduction in microbial growth measured after 20 hrs by CLSI based broth microdilution method; format: functional
[17] = system: Escherichia coli; assay: Antimicrobial activity against Escherichia coli ATCC 25922 assessed as reduction in microbial growth measured after 20 hrs by CLSI based broth microdilution method; format: functional; procedure, shortened: as §2
[18] = system: Streptococcus pneumoniae; assay: Antimicrobial activity against Streptococcus pneumoniae clinical isolate CUHK-X04 assessed as reduction in microbial growth measured after 20 hrs by CLSI based broth microdilution method; format: functional
[19] = system: Staphylococcus aureus; assay: Antimicrobial activity against Staphylococcus aureus ATCC 29213 assessed as reduction in microbial growth measured after 20 hrs by CLSI based broth microdilution method; format: functional; procedure, shortened: as §2
[20] = system: Acinetobacter baumannii; assay: Antimicrobial activity against Acinetobacter baumannii ATCC 19606 assessed as reduction in microbial growth measured after 20 hrs by CLSI based broth microdilution method; format: functional; procedure, shortened: as §2
[21] = system: Bacillus subtilis; assay: Antibacterial activity against Bacillus Subtilis assessed as bacterial transcription by measuring subcellular localization of MreB at 1 time MIC incubated for 30 mins by epifluorescence microscopy based analysis; format: functional, organism-based; procedure, shortened: as §1
[22] = system: Bacillus subtilis; assay: Antibacterial activity against Bacillus Subtilis assessed as bacterial transcription by measuring delocalization of GFP-tagged RpsB at 1 time MIC incubated for 30 mins by epifluorescence microscopy based analysis; format: functional, organism-based; procedure, shortened: as §1
[23] = Inhibition of Bacillus subtilis LgBiT-fused NusG/C-terminal SmBit fused […] CH protein-protein interaction using […] incubated for 20 mins by luminescence based analysis
Procedure, shortened: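 Split-nanoluciferase competition assay with His-tagged proteins expressed in E. coli BL21(DE3) and Ni-purified. C-SmBiT-β'CH (250 nM in PBS) was preincubated with compound for 10 min at 37 °C. N-LgBiT-NusG (250 nM in PBS) was then added and incubated 10 min at 37 °C. Nano-Glo substrate was added and luminescence read. IC50 determined. Triplicate with technical repeats.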

MIC [2] [µg/mL] | MIC [6] [µg/mL] | MIC [7] [µg/mL] | MIC [8] [µg/mL] | MIC [9] [µg/mL] | MIC [10] [µg/mL] | MIC [11] [µg/mL] | MIC [12] [µg/mL] | MIC [13] [µg/mL] | MIC [14] [µg/mL] | MIC [15] [µg/mL] | MIC [16] [µg/mL] | MIC [17] [µg/mL] | MIC [18] [µg/mL] | MIC [19] [µg/mL] | MIC [20] [µg/mL] | Molecule | MIC [1] [µg/mL] | MIC [3] [µg/mL] | MIC [4] [µg/mL] | other results
– | – | – | – | – | – | – | – | – | – | – | – | – | – | – | – | O=C(N[C@H](CO)[C@H](O)c1ccc([N+](=O)[O-])cc1)C(Cl)Cl | – | – | – | Activity [5]: Active
4 | 16 | > 256 | 16 | 8 | 32 | 16 | 8 | > 256 | 16 | 16 | 4 | 16 | 8 | 16 | 16 | OC(CNCCNc1ccccc1C(F)(F)F)COc1ccc(C(F)(F)F)cc1 (configuration not stated) | 16 | 16 | 8 | –
8 | 8 | > 256 | 8 | 16 | 32 | 16 | 16 | > 256 | 16 | 8 | 8 | 16 | 8 | 16 | 16 | OC(CNCCOc1ccccc1C(F)(F)F)COc1ccc(C(F)(F)F)cc1 (configuration not stated) | 8 | 16 | 8 | –
– | – | – | – | – | – | – | – | – | – | – | – | – | – | – | – | CO[C@H]1/C=C/O[C@@]2(C)Oc3c(C)c(O)c4c(O)c(c(/C=N/N5CCN(C)CC5)c(O)c4c3C2=O)NC(=O)/C(C)=C\C=C\[C@H](C)[C@H](O)[C@@H](C)[C@@H](O)[C@@H](C)[C@H](OC(C)=O)[C@@H]1C | – | – | – | Activity [21]: Active; Activity [22]: Active
– | – | – | – | – | – | – | – | – | – | – | – | – | – | – | – | H-EGRVATSLREHIKLHN-OH | – | – | – | IC50 [23]: 195 µM
4 | 8 | > 256 | 4 | 8 | > 256 | 8 | 8 | > 256 | 8 | 4 | 4 | 32 | 8 | 8 | > 256 | OC(CNCCSc1ccccc1C(F)(F)F)CSc1ccc(C(F)(F)F)cc1 (configuration not stated) | 8 | 8 | 4 | –
64 | – | > 256 | – | 256 | 256 | 256 | – | > 256 | – | – | – | 128 | – | 256 | 256 | OC(CNCCNc1nccc(C(F)(F)F)n1)COc1ccc(F)c(F)c1 (configuration not stated) | – | – | – | –

Molecule | MIC [2] [µg/mL] | MIC [6] [µg/mL] | MIC [7] [µg/mL] | MIC [8] [µg/mL] | MIC [9] [µg/mL] | MIC [10] [µg/mL] | MIC [11] [µg/mL] | MIC [12] [µg/mL] | MIC [13] [µg/mL] | MIC [14] [µg/mL] | MIC [15] [µg/mL] | MIC [16] [µg/mL] | MIC [17] [µg/mL] | MIC [18] [µg/mL] | MIC [19] [µg/mL] | MIC [20] [µg/mL] | MIC [1] [µg/mL] | MIC [3] [µg/mL] | MIC [4] [µg/mL] | other results
Cc1onc(-c2ccccc2)c1C(=O)N[C@@H]1C(=O)N2[C@@H]1SC(C)(C)[C@@H]2C(=O)O [OXACILLIN] | 2 | – | – | – | – | – | – | – | – | – | – | – | – | – | – | – | 1 | ≤ 0.062 | 2 | –
CNC(C)[C@@H]1CC[C@@H](N)[C@@H](O[C@H]2[C@H](O)[C@@H](O[C@H]3OC[C@](C)(O)[C@H](NC)[C@H]3O)[C@H](N)C[C@@H]2N)O1.CN[C@@H]1[C@@H](O)[C@@H](O[C@@H]2[C@@H](O)[C@H](O[C@H]3O[C@H](C(C)N)CC[C@H]3N)[C@@H](N)C[C@H]2N)OC[C@]1(C)O.CN[C@@H]1[C@@H](O)[C@@H](O[C@@H]2[C@@H](O)[C@H](O[C@H]3O[C@H](CN)CC[C@H]3N)[C@@H](N)C[C@H]2N)OC[C@]1(C)O (some centres not stated) | 32 | – | – | – | – | – | – | – | – | – | – | – | – | – | – | – | 64 | 32 | ≤ 0.062 | –
CN[C@H](CC(C)C)C(=O)N[C@H]1C(=O)N[C@@H](CC(N)=O)C(=O)N[C@H]2C(=O)N[C@H]3C(=O)N[C@H](C(=O)N[C@H](C(=O)O)c4cc(O)cc(O)c4-c4cc3ccc4O)[C@H](O)c3ccc(c(Cl)c3)Oc3cc2cc(c3O[C@@H]2O[C@H](CO)[C@@H](O)[C@H](O)[C@H]2O[C@H]2C[C@](C)(N)[C@H](O)[C@H](C)O2)Oc2ccc(cc2Cl)[C@H]1O [VANCOMYCIN] | 1 | – | – | – | – | – | – | – | – | – | – | – | – | – | – | – | 1 | 0.5 | 2 | –
